ChEMBL document CHEMBL1143898, “Synthesis and study of antiviral and anti-radical properties of aminophenol derivatives” (Bioorg Med Chem Lett, 2008)
pEC50: −log10 of the molar value. Activity calls are given as the source filed them.

Test system: Human alphaherpesvirus 1
Experiment: Antiviral activity against HSV1-induced cytopathic effect in human rhabdomyosarcoma cells assessed as suppression of viral replication
Type: functional, organism-based
Outline: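 HSV-1 infected human rhabdomyosarcoma (RD) cell culture; cytopathic effect based method. Compound predissolved in 10% ethanol, then twofold dilutions made in maintenance medium 199. Criterion: reduction of virus titer relative to untreated infected control; concentrations suppressing virus replication by 50% and 90% calculated (EC50, EC90).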
In the case of `CC(C)(C)c1cc(Nc2ccccc2)c(O)c(C(C)(C)C)c1`, the pEC50 was 4.64 and the EC90 was 169 µM. `CCC(=O)Nc1cc(C(C)(C)C)cc(C(C)(C)C)c1O` gave a pEC50 of 4.42 and an EC90 of 64.5 µM. `CC(C)(C)c1cc(N)c(O)c(C(C)(C)C)c1` showed a pEC50 of 4.06 and an EC90 of 288 µM. With `COc1c(Nc2ccccc2)cc(C(C)(C)C)cc1C(C)(C)C` the pEC50 was 3.59 and the EC90 was 624 µM. `CC(=O)Nc1cc(C(C)(C)C)cc(C(C)(C)C)c1O` gave a pEC50 of 5.07 and an EC90 of 14.8 µM. Compound `CCCC(=O)Nc1cc(C(C)(C)C)cc(C(C)(C)C)c1O` has a pEC50 of 5.07 and an EC90 of 14.1 µM. `COc1c(NC(C)=O)cc(C(C)(C)C)cc1C(C)(C)C` gave a pEC50 of 3.10 and an EC90 of 1960 µM.

Test system: not listed separately
Experiment: Cytotoxicity against human rhabdomyosarcoma cells assessed as maximum non-toxic concentrations after 72 hrs
Type: functional
Outline: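 Non-infected RD cell cultures exposed to compound for 72 h; maximum non-toxic concentration determined.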
`CC(C)(C)c1cc(Nc2ccccc2)c(O)c(C(C)(C)C)c1` gave an Activity of 336.7 µM. For `CCC(=O)Nc1cc(C(C)(C)C)cc(C(C)(C)C)c1O`, the Activity was 720.9 µM. Compound `CC(C)(C)c1cc(N)c(O)c(C(C)(C)C)c1` has an Activity of 113.2 µM. Compound `COc1c(Nc2ccccc2)cc(C(C)(C)C)cc1C(C)(C)C` has an Activity of 722 µM. Work on `CC(=O)Nc1cc(C(C)(C)C)cc(C(C)(C)C)c1O` yielded an Activity of 379.7 µM. `CCCC(=O)Nc1cc(C(C)(C)C)cc(C(C)(C)C)c1O` showed an Activity of 686.2 µM. For `COc1c(NC(C)=O)cc(C(C)(C)C)cc1C(C)(C)C`, the Activity was 1444 µM.

Test system: Peritoneal macrophage cell
Experiment: Inhibition of zymosan-stimulated ROS production in rat peritoneal macrophages
Type: functional, cell-based
Outline: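 ROS generation measured by luminol-dependent chemiluminescence with and without compound; EC50 and EC90 taken as concentrations lowering luminescence intensity by 50% and 90%.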
Compound `CC(C)(C)c1cc(Nc2ccccc2)c(O)c(C(C)(C)C)c1` has a pEC50 of 5.01. With `CCC(=O)Nc1cc(C(C)(C)C)cc(C(C)(C)C)c1O` the Activity was “inactive”. With `CC(C)(C)c1cc(N)c(O)c(C(C)(C)C)c1` the pEC50 was 7.22. With `COc1c(Nc2ccccc2)cc(C(C)(C)C)cc1C(C)(C)C` the Activity was “inactive”. In the case of `CC(=O)Nc1cc(C(C)(C)C)cc(C(C)(C)C)c1O`, the Activity was “inactive”. For `CCCC(=O)Nc1cc(C(C)(C)C)cc(C(C)(C)C)c1O`, the Activity was “inactive”.
